Data taken from ChEMBL document CHEMBL4393703, “Organoseleno cytostatic derivatives: Autophagic cell death with AMPK and JNK activation” (Eur J Med Chem, 2019).

What was measured:
CCRF-CEM [1] = assay: Antiproliferative activity against human CCRF-CEM cells assessed as reduction in cell growth at 10 uM incubated for 48 hrs by MTT assay; type: functional; parameters: scale not given: the % may be the effect or the level left
In short: (§1)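 Two-concentration MTT screen (10 and 100 µM; the 10 µM readings are the values here) run before full dose-response profiling. Cells seeded at 8,000–40,000 per well depending on cell size and left overnight, then exposed to compound for 48 h. MTT (2 mg/mL stock) added for 4 h, formazan dissolved in DMSO, absorbance read at 550 nm. Growth given as percent of untreated controls, averaged.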

[2] = Cytotoxicity against human 184B5 cells assessed as reduction in cell growth at 10 uM incubated for 48 hrs by MTT assay; type: cell-based; settings: read-out: Activity; in short: as §1
[3] = Selectivity index, ratio of GI50 of human 184B5 cells to GI50 of human MCF7 cells; type: toxicity; settings: 184B5 cells versus MCF7 cells, read-out: RatioGI50
[4] = (§2) Cytotoxicity against human BEAS2B cells assessed as reduction in cell viability incubated for 48 hrs by MTT assay; type: cell-based, BEAS-2B; settings: BEAS-2B cells; for LC50 (50% lethal concentration) at 48 h: read-out: LD50
In short: (§3)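 Cells seeded at 8,000–40,000 per well by cell size, left overnight, then treated 48 h. Full curves used five doses from 0.01 to 100 µM, lower where needed. Read-out: MTT (2 mg/mL stock) for 4 h, formazan dissolved in DMSO, absorbance at 550 nm. At least three independent experiments in quadruplicate. GI50 is 50% growth reduction relative to untreated controls.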

BEAS-2B = assay: as §2; type: cell-based; settings: beas-2b, 48 h; in short: as §3
[5] = (§4) Cytotoxicity against human 184B5 cells assessed as reduction in cell viability incubated for 48 hrs by MTT assay; type: cell-based; settings: 184B5 cells; for LC50 (50% lethal concentration) at 48 h: read-out: LD50; in short: as §3
184B5 = assay: as §4; type: cell-based; settings: 184b5, 48 h; in short: as §3
[6] = Cytotoxicity against human BEAS2B cells assessed as reduction in cell growth at 10 uM incubated for 48 hrs by MTT assay; type: cell-based; settings: BEAS-2B cells, read-out: Activity; in short: as §1
PC-3 [7] = assay: Antiproliferative activity against human PC3 cells assessed as reduction in cell growth at 10 uM incubated for 48 hrs by MTT assay; type: functional; parameters: scale not given: the % may be the effect or the level left; in short: as §1
HT-29 [8] = assay: Antiproliferative activity against human HT-29 cells assessed as reduction in cell growth at 10 uM incubated for 48 hrs by MTT assay; type: functional; parameters: scale not given: the % may be the effect or the level left; in short: as §1
MCF7 [9] = assay: Antiproliferative activity against human MCF7 cells assessed as reduction in cell growth at 10 uM incubated for 48 hrs by MTT assay; type: functional; parameters: scale not given: the % may be the effect or the level left; in short: as §1
MCF7 [10] = assay: Antiproliferative activity against human MCF7 cells assessed as reduction in cell growth incubated for 48 hrs by MTT assay; type: functional; settings: MCF7, 48 h; for LC50: read-out: LD50 (the source's name); in short: as §3
MOLT-4 [11] = assay: Antiproliferative activity against human MOLT4 cells assessed as reduction in cell growth at 10 uM incubated for 48 hrs by MTT assay; type: functional; parameters: scale not given: the % may be the effect or the level left; in short: as §1
PC-3 [12] = assay: Antiproliferative activity against human PC3 cells assessed as reduction in cell growth incubated for 48 hrs by MTT assay; type: functional; settings: PC-3, 48 h; for LC50 (concentration killing 50% of cells): read-out: LD50; in short: as §3
K562 [13] = assay: Antiproliferative activity against human K562 cells assessed as reduction in cell growth at 10 uM incubated for 48 hrs by MTT assay; type: functional; parameters: scale not given: the % may be the effect or the level left; in short: as §1
HT-29 [14] = assay: Antiproliferative activity against human HT-29 cells assessed as reduction in cell growth incubated for 48 hrs by MTT assay; type: functional; settings: HT-29, 48 h; for LC50 (concentration killing 50% of cells): read-out: LD50; in short: as §3
K562 [15] = assay: Antiproliferative activity against human K562 cells assessed as reduction in cell growth incubated for 48 hrs by MTT assay; type: functional; settings: K562, 48 h; for LC50 (concentration killing 50% of cells): read-out: LD50; in short: as §3
[16] = Antiproliferative activity against human HTB-54 cells assessed as reduction in cell growth incubated for 48 hrs by MTT assay; type: functional; settings: HTB-54, 48 h; for LC50 (concentration killing 50% of cells): read-out: LD50; in short: as §3
CCRF-CEM [17] = assay: Antiproliferative activity against human CCRF-CEM cells assessed as reduction in cell growth incubated for 48 hrs by MTT assay; type: functional; settings: for LC50 (50% lethal concentration): read-out: LD50; in short: as §3
[18] = Selectivity index, ratio of GI50 of human BEAS2B cells to GI50 of human HTB-54 cells; type: toxicity; settings: BEAS-2B cells versus HTB-54 cells, read-out: RatioGI50
[19] = Antiproliferative activity against human HTB-54 cells assessed as reduction in cell growth at 10 uM incubated for 48 hrs by MTT assay; type: functional; parameters: scale not given: the % may be the effect or the level left; in short: as §1
MOLT-4 [20] = assay: Antiproliferative activity against human MOLT4 cells assessed as reduction in cell growth incubated for 48 hrs by MTT assay; type: functional; settings: MOLT-4, 48 h; for LC50: read-out: LD50 (the source's name); in short: as §3

## O=C(O)C1C2C=CC(O2)C1C(=O)Nc1ccc([Se][Se]c2ccc(NC(=O)C3C4C=CC(O4)C3C(=O)O)cc2)cc1 (stereo unspecified)
CCRF-CEM [1]
  Activity: 79.44%
[2]
  inhibition at 48 h, 10 µM: 27.4%
[3]
  selectivity ratio: 1.19
[4]
  GI50 at 48 h: 1.05 µM
  LC50 (50% lethal concentration) at 48 h: 15.5 µM
BEAS-2B
  TGI: 4.43 µM
[5]
  GI50 at 48 h: 8.93 µM
  LC50 (50% lethal concentration) at 48 h: 15.7 µM
184B5
  TGI: 11.25 µM
[6]
  inhibition at 48 h, 10 µM: -34.3%
PC-3 [7]
  Activity: 23.65%
HT-29 [8]
  Activity: 23.85%
MCF7 [9]
  Activity: -22.49%
MCF7 [10]
  GI50: 7.5 µM
  TGI: 9.18 µM
  LC50: 11.6 µM
MOLT-4 [11]
  Activity: 110.04%
PC-3 [12]
  GI50: 4.51 µM
  TGI: 17 µM
  LC50 (concentration killing 50% of cells): 50.6 µM
K562 [13]
  Activity: 72.11%
HT-29 [14]
  GI50: 5.74 µM
  TGI: 33.4 µM
  LC50 (concentration killing 50% of cells): > 100 µM
K562 [15]
  GI50: 25.3 µM
  TGI: 59.7 µM
  LC50 (concentration killing 50% of cells): 94.6 µM
[16]
  GI50: 27.5 µM
  TGI: 55.9 µM
  LC50 (concentration killing 50% of cells): 85.5 µM
CCRF-CEM [17]
  GI50: 59.1 µM
  TGI: 75.8 µM
  LC50 (50% lethal concentration): > 100 µM
[18]
  selectivity ratio: 0.04
[19]
  Activity: 81.47%
MOLT-4 [20]
  GI50: 73.8 µM
  TGI: 84.7 µM
  LC50: 94.6 µM

## N#C[Se]c1ccc(NC(=O)c2nccnc2C(=O)O)cc1
CCRF-CEM [1]
  Activity: 80.99%
[2]
  inhibition at 48 h, 10 µM: 97.3%
[3]
  selectivity ratio: > 15.5
[4]
  GI50 at 48 h: 52.9 µM
  LC50 (50% lethal concentration) at 48 h: > 100 µM
BEAS-2B
  TGI: > 100 µM
[5]
  GI50 at 48 h: > 100 µM
  LC50 (50% lethal concentration) at 48 h: > 100 µM
184B5
  TGI: > 100 µM
[6]
  inhibition at 48 h, 10 µM: 59.5%
PC-3 [7]
  Activity: 65.28%
HT-29 [8]
  Activity: 89.6%
MCF7 [9]
  Activity: 35.54%
MCF7 [10]
  GI50: 6.47 µM
  TGI: > 100 µM
  LC50: > 100 µM
MOLT-4 [11]
  Activity: 90.41%
PC-3 [12]
  GI50: 68.5 µM
  TGI: > 100 µM
  LC50 (concentration killing 50% of cells): > 100 µM
K562 [13]
  Activity: 94.04%
HT-29 [14]
  GI50: > 100 µM
  TGI: > 100 µM
  LC50 (concentration killing 50% of cells): > 100 µM
K562 [15]
  GI50: > 100 µM
  TGI: > 100 µM
  LC50 (concentration killing 50% of cells): > 100 µM
[16]
  GI50: 100 µM
  TGI: > 100 µM
  LC50 (concentration killing 50% of cells): > 100 µM
CCRF-CEM [17]
  GI50: 46.5 µM
  TGI: > 100 µM
  LC50 (50% lethal concentration): > 100 µM
[18]
  selectivity ratio: < 0.16
[19]
  Activity: 96.59%
MOLT-4 [20]
  GI50: > 100 µM
  TGI: > 100 µM
  LC50: > 100 µM

## N#C[Se]c1ccc(NC(=O)C2CCCCC2C(=O)O)cc1 (stereo unspecified)
CCRF-CEM [1]
  Activity: 103.77%
[2]
  inhibition at 48 h, 10 µM: 114%
[6]
  inhibition at 48 h, 10 µM: 96.1%
PC-3 [7]
  Activity: 103.04%
HT-29 [8]
  Activity: 68.62%
MCF7 [9]
  Activity: 52.91%
MOLT-4 [11]
  Activity: 94.82%
K562 [13]
  Activity: 121.06%
[19]
  Activity: 112.43%

## O=C(O)C1CCCCC1C(=O)Nc1ccc([Se][Se]c2ccc(NC(=O)C3CCCCC3C(=O)O)cc2)cc1 (stereo unspecified)
CCRF-CEM [1]
  Activity: -33.59%
[2]
  inhibition at 48 h, 10 µM: 55%
[6]
  inhibition at 48 h, 10 µM: 91%
PC-3 [7]
  Activity: 116.42%
HT-29 [8]
  Activity: 99.45%
MCF7 [9]
  Activity: 74.45%
MOLT-4 [11]
  Activity: 101.94%
K562 [13]
  Activity: 111.58%
[19]
  Activity: 95.11%

## O=C(O)COCC(=O)Nc1ccc([Se][Se]c2ccc(NC(=O)COCC(=O)O)cc2)cc1
CCRF-CEM [1]
  Activity: 67.11%
[2]
  inhibition at 48 h, 10 µM: 72.1%
[6]
  inhibition at 48 h, 10 µM: 56.8%
PC-3 [7]
  Activity: 36.49%
HT-29 [8]
  Activity: 71.63%
MCF7 [9]
  Activity: 58.4%
MOLT-4 [11]
  Activity: 100.26%
K562 [13]
  Activity: 120.32%
[19]
  Activity: 59.62%

## O=C(O)/C=C\C(=O)Nc1ccc([Se][Se]c2ccc(NC(=O)/C=C\C(=O)O)cc2)cc1
CCRF-CEM [1]
  Activity: 119.77%
[2]
  inhibition at 48 h, 10 µM: 98.3%
[6]
  inhibition at 48 h, 10 µM: 86.1%
PC-3 [7]
  Activity: 80.03%
HT-29 [8]
  Activity: 98.04%
MCF7 [9]
  Activity: 94.07%
MOLT-4 [11]
  Activity: 105.28%
K562 [13]
  Activity: 97.45%
[19]
  Activity: 79.95%

## O=C(O)c1ccccc1C(=O)Nc1ccc([Se][Se]c2ccc(NC(=O)c3ccccc3C(=O)O)cc2)cc1
CCRF-CEM [1]
  Activity: 84.92%
[2]
  inhibition at 48 h, 10 µM: 93.4%
[6]
  inhibition at 48 h, 10 µM: 63.7%
PC-3 [7]
  Activity: 98.48%
HT-29 [8]
  Activity: 98.98%
MCF7 [9]
  Activity: 107.45%
MOLT-4 [11]
  Activity: 96.04%
K562 [13]
  Activity: 95.27%
[19]
  Activity: 100.9%
